Measurements as given in article PMC7555381 (International Journal of Nanomedicine, 2020).

What was measured:
[1] = system: Madin–Darby Canine Kidney (MDCK) cells; assay: In vitro cytotoxicity; assay type: cell-based; details: 12 h
Outline: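 MDCK cells seeded at 5×10³ cells/well in DMEM with 10% FBS and 1% penicillin/streptomycin, then held 24 h at 37°C. Treated with test formulations diluted in DMEM at 1, 10, 25, 50, 100, 250 and 500 µg/mL drug equivalent, with matching excipient-only controls, for 12 h. WST-8 was added for 2 h and absorbance read at 450 nm. Viability is expressed relative to untreated cells.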

In vitro drug release = assay type: physicochemical; details: 37°C, 100 rpm
Outline: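 Drug release from the formulation and from free drug was tested in 900 mL of 0.1 N HCl (pH 1.2) or phosphate buffer (pH 6.8). USP apparatus I (basket) was run at 100 rpm and 37±0.2°C. Results are given as cumulative percentage released over time.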

[2] = system: CT26 (murine colon cancer) tumor; assay: In vivo tumor growth inhibition in CT26 tumor-bearing mice; parameters: species or system BALB/c mice
Outline: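 Female BALB/c mice, 6 weeks old, received 1×10⁶ CT26 cells in PBS in the right dorsal flank. At 70–100 mm³, mice were randomised to seven groups of 14: untreated; IV drug 3.3 or 10 mg/kg once biweekly; oral aqueous drug 10 mg/kg daily; oral formulation at 2.5, 10 or 20 mg/kg equivalent daily, for 21 days. Mice were fasted 4 h before and 2 h after dosing. Caliper volume (width²×length×0.52) was recorded every 3 days. Day-21 tumors were weighed and stained for CD31, PCNA and TUNEL.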

[3] = system: HCT116 (human colon cancer) tumor; assay: In vivo tumor growth inhibition in HCT116 tumor-bearing mice; parameters: species or system BALB/c nude mice
Outline: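 Female BALB/c nude mice, 6 weeks old, received 1×10⁷ HCT116 cells in PBS in the right dorsal flank. At 70–100 mm³, mice were randomised to the same seven arms: untreated; IV drug 3.3 or 10 mg/kg biweekly; oral aqueous drug 10 mg/kg daily; oral formulation at 2.5, 10 or 20 mg/kg daily, for 21 days. Mice were fasted 4 h before and 2 h after dosing. Caliper volume (width²×length×0.52) was recorded every 3 days, and tumors were weighed at day 21.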

[4] = CT26, once-biweekly IV 10 mg/kg OP, 21 days
[5] = HCT116 tumors, day 21, groups OP-IV (10), ODSF (10), ODSF (20)

## O=C1[O][Pt]2([NH][C@@H]3CCCC[C@H]3[NH]2)[O]C1=O (relative stereo) [OP, cis-[(1R,2R)-1,2-cyclohexanediamine-N,N’] [oxalato(2)-O,O´] platinum]
[1]; 250 µg/mL
  Cell viability: 74.8±6.82%
[1]; 500 µg/mL
  Cell viability: 55.3±7.79%
[1]
  Concentrations at which cytotoxicity was demonstrated: higher than 100 µg/mL
In vitro drug release; pH 1.2 (0.1 N HCl), at 60 min
  Cumulative drug release: exceeded 90%
In vitro drug release; pH 6.8 phosphate buffer, at 120 min
  Cumulative drug release: exceeded 90%
[2]; CT26, once-biweekly IV 3.3 mg/kg OP, 21 days
  Inhibition of tumor growth rate compared to the control group: 40.0%
[2]; [4]
  Tumor suppression compared to the OP-S (10) group: 53.3%
  Tumor suppression compared to the control group: 70.2%
[2]; CT26, once-biweekly IV 10 mg/kg OP, day 21
  Reduction of isolated tumor mass compared to the controls: 71.7%
[2]; CT26 tumors, day 21, groups ODSF (10), ODSF (20), OP-IV (10)
  TUNEL-positive cells (apoptosis) compared to the controls: significant increases in the number of TUNEL-positive cells
[2]; CT26 tumors, day 21, groups OP-IV (3.3), OP-S (10), ODSF (10), ODSF (20)
  CD31-positive microvessels (immunohistochemistry): greater numbers of microvessels
[2]; CT26 tumors, day 21, groups OP-S, OP-IV (10), ODSF (10), ODSF (20), listed as OP-S
  Numbers of PCNA-positive cells (proliferation): significantly higher
[3]; HCT116, once-biweekly IV 3.3 mg/kg OP
  Reduction in tumor volume compared to controls: 33.5%
[3]; [5]
  Numbers of CD31-positive microvessels compared to the control and OP-S (10) groups: marked reductions
  Numbers of PCNA-positive proliferating cells compared to the control and OP-S (10) groups: marked reductions
  TUNEL-positive apoptotic cells compared to the control and OP-S (10) groups: significantly greater numbers of TUNEL-positive apoptotic cells
